Measured values: ChEMBL document CHEMBL4219039, “Group-Based Optimization of Potent and Cell-Active Inhibitors of the von Hippel-Lindau (VHL) E3 Ubiquitin Ligase: Structure-Activity Relationships Leading to the Chemical Probe …” (J Med Chem, 2018)
Activity calls are given as the source filed them. The calls are words filed in the database; no cut-off is given here.

What was measured:
[1] = Passive permeability of the compound in pH 7.4 PBS at 10 uM after 5 hrs by UPLC-MS/MS method based PAMPA; type: ADME; conditions: pH 7.4, 5 h
Summary of the method: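 Precoated PAMPA plate with lipid–oil–lipid trilayer filter. Compound at 10 μM in PBS pH 7.4 (≤5% DMSO) in the donor well, PBS in the acceptor well. Held 5 h at room temperature; both compartments quantified by UPLC-MS/MS. Pe calculated from peak areas; data accepted only if recovery exceeded 70%. Propranolol as control.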

[2] = biological target: T1, Von Hippel-Lindau disease tumor suppressor/Elongin B/Elongin C (Homo sapiens, UniProt P40337)
T1 sequence (P40337 whole entry, looked up): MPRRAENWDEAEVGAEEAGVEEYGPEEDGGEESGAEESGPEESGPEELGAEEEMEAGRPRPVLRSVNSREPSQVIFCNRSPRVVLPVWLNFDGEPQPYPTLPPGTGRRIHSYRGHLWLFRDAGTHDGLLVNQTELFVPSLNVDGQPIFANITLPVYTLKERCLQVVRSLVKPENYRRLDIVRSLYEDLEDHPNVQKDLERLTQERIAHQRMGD

[3] = Chromatographic hydrophobicity index, log D of the compound at pH 7.4 by HPLC analysis; type: physicochemical; conditions: buffer
Summary of the method: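 DMSO stocks (10 mM) diluted to 0.25 mM in 50:50 acetonitrile:water. Run on C18 HPLC at 20 °C, 1 mL/min. Mobile phase 10 mM ammonium acetate pH 7.4 with an acetonitrile gradient. Retention times calibrated against a standard mix of eleven reference compounds, then converted to CHIlogD.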

[4] = biological target: T2, Von Hippel-Lindau disease tumor suppressor/Elongin B/Elongin C (Homo sapiens) (UniProt P40337+Q15370+Q15369); test: Inhibition of VBC in human HeLa cells assessed as HIF-1alpha stabilization by measuring HIF-1alpha protein levels at 50 uM after 2 hrs by Western blot analysis; type: cell-based; set-up: scale not given: the % may be the effect or the level left
T2 sequence (P40337 whole entry, looked up): as above
T2 sequence (Q15369 whole entry, looked up): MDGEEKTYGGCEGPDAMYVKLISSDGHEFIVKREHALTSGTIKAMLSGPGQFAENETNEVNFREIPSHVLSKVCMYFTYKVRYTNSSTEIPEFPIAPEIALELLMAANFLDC
T2 sequence (Q15370 whole entry, looked up): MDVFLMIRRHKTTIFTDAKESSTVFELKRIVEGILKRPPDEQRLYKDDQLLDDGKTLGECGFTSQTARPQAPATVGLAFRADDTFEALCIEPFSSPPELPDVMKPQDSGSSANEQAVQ
Summary of the method: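 HeLa (ATCC) grown in DMEM with 10% FBS, L-glutamine and penicillin/streptomycin at 37 °C; mycoplasma-tested. Treated 2 h in fresh medium, 1% DMSO as vehicle control. Lysed in RIPA buffer with protease inhibitors, SDS-PAGE, nitrocellulose blot. Anti-HIF-1α probed with β-actin as loading control, IRDye 800CW secondary for detection. Levels normalized to a reference VHL inhibitor.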

[5] = biological target: T1, Von Hippel-Lindau disease tumor suppressor/Elongin B/Elongin C; test: Displacement of FAM-labeled HIF-1alpha peptide from VBC (unknown origin) by fluorescence polarization assay
[6] = biological target: T2, Von Hippel-Lindau disease tumor suppressor/Elongin B/Elongin C (Homo sapiens); test: Inhibition of VBC in human HeLa cells expressing HRE-luciferase reporter gene assessed as reduction in HIF transcriptional activity at 1 to 250 uM after 24 hrs by luciferase reporter gene assay; type: cell-based
[7] = biological target: T2, Von Hippel-Lindau disease tumor suppressor/Elongin B/Elongin C (Homo sapiens)
[8] = biological target: T2, Von Hippel-Lindau disease tumor suppressor/Elongin B/Elongin C (Homo sapiens); remark: listed apart in the source
[9] = biological target: T2, Von Hippel-Lindau disease tumor suppressor/Elongin B/Elongin C (Homo sapiens); test: Binding affinity to VBC (unknown origin) assessed as dissociation rate constant at 50 uM after 160 secs at 10 degC by surface plasmon resonance assay; type: protein-complex assay
Summary of the method: (§1)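 SPR on a Biacore T100 at 10 and 20 °C against VBC complex. Ligand stock 50 μM in DMSO, 2-fold serial dilutions in SPR buffer (20 mM HEPES, 150 mM NaCl, 1 mM DTT, 0.005% Tween P20, pH 7.0). Kd taken as koff/kon.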

HeLa [10] = test: Antiproliferative activity against human HeLa cells assessed as reduction in cell proliferation at 150 uM incubated for 24 to 72 hrs by haemocytometry; type: cell-based
HeLa [11] = test: Antiproliferative activity against human HeLa cells assessed as reduction in colony formation at 150 uM incubated for 24 hrs by crystal violet staining based assay; type: cell-based
Summary of the method: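 HeLa cells, 500–2000 per well, seeded one day before exposure to 150 μM compound; 1% DMSO as vehicle control. Medium replaced after 24 h treatment, then grown a further week. Stained with 0.005% crystal violet in 25% methanol for 10 min at room temperature. Colonies counted on scanned plates.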

[12] = Intrinsic clearance in CD1 mouse liver microsomes at 0.5 uM up to 30 mins by UPLC-MS/MS analysis; type: ADME, microsome; conditions: 0.5 h
Summary of the method: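 Compound at 0.5 μM with female CD1 mouse liver microsomes (0.5 mg/mL) in 50 mM potassium phosphate pH 7.4, started with excess NADPH. Samples quenched in acetonitrile at 0, 3, 6, 9, 15 and 30 min; UPLC-MS/MS against internal standard. Decay rate constant converted to CLi assuming 52.5 mg microsomal protein/g liver. Verapamil as assay control.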

[13] = biological target: T2, Von Hippel-Lindau disease tumor suppressor/Elongin B/Elongin C (Homo sapiens); test: Binding affinity to VBC (unknown origin) assessed as association rate constant at 50 uM after 60 secs at 10 degC by surface plasmon resonance assay; type: protein-complex assay; summary of the method: as §1
[14] = biological target: T2, Von Hippel-Lindau disease tumor suppressor/Elongin B/Elongin C (Homo sapiens); test: Binding affinity to VBC (unknown origin) assessed as dissociation rate constant at 50 uM after 160 secs at 20 degC by surface plasmon resonance assay; type: protein-complex assay; summary of the method: as §1
[15] = Half life in plasma (unknown origin) at pH 7.4 at 50 uM up to 180 mins by UPLC-MS/MS analysis; type: ADME, cell-free
Summary of the method: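 Compound at 50 μM incubated at 37 °C in prewarmed plasma buffered to pH 7.4 (70:30 plasma to buffer). Aliquots were taken at 0, 30, 60, 120 and 180 min and quenched in acetonitrile with donepezil internal standard. Samples were centrifuged and analysed by UPLC-MS/MS. The rate constant was fitted as exponential decay of the compound/internal standard peak-area ratio.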

[16] = biological target: T2, Von Hippel-Lindau disease tumor suppressor/Elongin B/Elongin C (Homo sapiens); test: Binding affinity to VBC (unknown origin) assessed as association rate constant at 50 uM after 60 secs at 20 degC by surface plasmon resonance assay; type: protein-complex assay; summary of the method: as §1
[17] = biological target: T1, Von Hippel-Lindau disease tumor suppressor/Elongin B/Elongin C; remark: listed apart in the source
[18] = biological target: T1, Von Hippel-Lindau disease tumor suppressor/Elongin B/Elongin C; remark: listed apart in the source

SMILES	permeability [1] [×10⁻⁶ cm/s]	chromatographic logD [3]	Activity [4] [%]	Kd [5] [nM]	further results
Cc1ncsc1-c1ccc(CNC(=O)[C@@H]2C[C@@H](O)CN2C(=O)[C@@H](NC(=O)C2CC2)C(C)(C)C)cc1	0.61	1.14	105	170	Kd [2]: 132 nM
Cc1ncsc1-c1ccc(CNC(=O)[C@@H]2C[C@@H](O)CN2C(=O)[C@@H](NC(=O)C2(F)CC2)C(C)(C)C)cc1	2.71	1.63	175	–	inhibition [6]: Active; T1/2 [7]: 7.07 s; T1/2 [8]: 11.9 s; K [9]: 0.058 s⁻¹; Activity (HeLa [10]): Toxic; Activity (HeLa [11]): Toxic; intrinsic clearance (CLint) [12]: 2.9 mL/min/g; K [13]: 2.4 ×10⁶ /M/s; K [14]: 0.098 s⁻¹; half-life at 50 µM [15]: > 3 h
CC(=O)N(C)[C@H](C(=O)N1C[C@H](O)C[C@H]1C(=O)NCc1ccc(-c2scnc2C)cc1)C(C)(C)C	–	–	26	–	–
Cc1ncsc1-c1ccc(CNC(=O)[C@@H]2C[C@H](O)CN2C(=O)[C@@H](NC(=O)C2(F)CC2)C(C)(C)C)cc1	–	–	–	–	Activity (HeLa [10]): Toxic; Activity (HeLa [11]): Toxic
Cc1ncsc1-c1ccc(CNC(=O)[C@@H]2C[C@@H](O)CN2C(=O)[C@@H](NC(=O)C(C)(C)F)C(C)(C)C)cc1	–	–	19	770	–
CC(=O)C1(C(=O)N[C@H](C(=O)N2C[C@H](O)C[C@H]2C(=O)NCc2ccc(-c3scnc3C)cc2)C(C)(C)C)CC1	1.5	1.34	156	170	K [16]: 8.2 ×10⁵ /M/s; Kd [2]: 106 nM; T1/2 [7]: 4.1 s; T1/2 [8]: 10 s; K [9]: 0.069 s⁻¹; Kd [17]: 115 nM; Kd [18]: 97 nM; intrinsic clearance (CLint) [12]: 2.5 mL/min/g; K [13]: 6 ×10⁵ /M/s; K [14]: 0.169 s⁻¹; half-life at 50 µM [15]: > 3 h
Cc1ncsc1-c1ccc(CNC(=O)[C@@H]2C[C@@H](O)CN2C(=O)[C@@H](NC(=O)C2(F)CC2)C(C)O)cc1 (single isomer, unassigned)	–	–	46	370	–
Cc1ncsc1-c1ccc(CNC(=O)[C@@H]2C[C@@H](O)CN2C(=O)[C@@H](NC(=O)C2(C#N)CC2)C(C)(C)C)cc1	1.94	1.4	190	–	Activity (HeLa [10]): Non-Toxic; Activity (HeLa [11]): Non-Toxic; intrinsic clearance (CLint) [12]: 3.1 mL/min/g; half-life at 50 µM [15]: > 3 h
CC(=O)N[C@@H](C)C(=O)N1C[C@H](O)C[C@H]1C(=O)NCc1ccc(-c2scnc2C)cc1	–	–	12	–	–
Cc1ncsc1-c1ccc(CNC(=O)[C@@H]2C[C@@H](O)CN2C(=O)[C@@H](NC(=O)C(F)(F)F)C(C)(C)C)cc1	–	–	95	270	–
Cc1ncsc1-c1ccc(CNC(=O)[C@@H]2C[C@@H](O)CN2C(=O)[C@@H](NC(=O)C2COC2)C(C)(C)C)cc1	0.03	0.71	34	320	Kd [2]: 230 nM
Cc1ncsc1-c1ccc(CNC(=O)[C@@H]2C[C@@H](O)CN2C(=O)[C@@H](NC(=O)CC(C)(C)C)C(C)(C)C)cc1	–	–	65	450	–
Cc1ncsc1-c1ccc(CNC(=O)[C@@H]2C[C@@H](O)CN2C(=O)[C@@H](NC(=O)C2CCC2)C(C)(C)C)cc1	1.16	1.3	138	250	K [16]: 1.1 ×10⁶ /M/s; Kd [2]: 210 nM; T1/2 [8]: 4.95 s; K [9]: 0.14 s⁻¹; Kd [17]: 271 nM; Kd [18]: 233 nM; intrinsic clearance (CLint) [12]: 3 mL/min/g; K [13]: 5.17 ×10⁵ /M/s; K [14]: 0.256 s⁻¹; half-life at 50 µM [15]: > 3 h
CC(=O)NC1(C(=O)N[C@H](C(=O)N2C[C@H](O)C[C@H]2C(=O)NCc2ccc(-c3scnc3C)cc2)C(C)(C)C)CC1	0.01	0.61	20	300	Kd [2]: 138 nM
Cc1ncsc1-c1ccc(CNC(=O)[C@@H]2C[C@H](O)CN2C(=O)[C@@H](NC(=O)C2(C#N)CC2)C(C)(C)C)cc1	–	–	–	–	Activity (HeLa [10]): Non-Toxic; Activity (HeLa [11]): Non-Toxic
Cc1ncsc1-c1ccc(CNC(=O)[C@@H]2C[C@@H](O)CN2C(=O)[C@@H](N2CCCC2=O)C(C)(C)C)cc1	–	–	33	1400	–
Cc1ncsc1-c1ccc(CNC(=O)[C@@H]2C[C@@H](O)CN2C(=O)[C@@H](NC(=O)CO)C(C)(C)C)cc1	0.01	0.65	16	200	Kd [2]: 105 nM
CC(=O)N[C@H](C(=O)N1C[C@H](O)C[C@H]1C(=O)NCc1ccc(-c2scnc2C)cc1)C(C)(C)C	0.12	0.9	100	–	intrinsic clearance (CLint) [12]: 0.7 mL/min/g; half-life at 50 µM [15]: > 3 h
CCC(=O)N[C@H](C(=O)N1C[C@H](O)C[C@H]1C(=O)NCc1ccc(-c2scnc2C)cc1)C(C)(C)C	–	–	98	–	–
Cc1ncsc1-c1ccc(CNC(=O)[C@@H]2C[C@@H](O)CN2C(=O)[C@@H](NC(=O)OC(C)(C)C)C(C)(C)C)cc1	–	–	12	6500	–
Cc1ncsc1-c1ccc(CNC(=O)[C@@H]2C[C@@H](O)CN2C(=O)[C@@H](NC(=O)C2CC(=O)C2)C(C)(C)C)cc1	–	–	28	500	–
Cc1ncsc1-c1ccc(CNC(=O)[C@@H]2C[C@@H](O)CN2C(=O)[C@@H](NC(=O)C(Cl)(Cl)Cl)C(C)(C)C)cc1	–	–	89	200	–
CC(=O)N1CC(C(=O)N[C@H](C(=O)N2C[C@H](O)C[C@H]2C(=O)NCc2ccc(-c3scnc3C)cc2)C(C)(C)C)C1	–	–	12	4900	–
